pIC50: −log10 of the molar value. Some results are limits rather than exact numbers.

The target in the first test is T1, Tumor necrosis factor (Homo sapiens, UniProt P01375). In words: Inhibition of LPS-induced TNF-alpha production in human PBMC preincubated for 30 mins followed by LPS addition measured after 5 hrs by ELISA. The method in brief: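 Donor blood diluted 1:1 in PBS; PBMCs isolated on histopaque, washed, resuspended in RPMI 1640 with 10% FBS and antibiotics, 1 x 10^6 cells/ml (viability ≥98%). Compounds at 0.03–100 μM in DMSO (final 0.5%) for 30 min at 37 °C, 5% CO2, then E. coli 0127:B8 LPS 1 µg/mL final for 5 h. Supernatant TNF-α by ELISA; % inhibition vs vehicle; IC50 mean of three independent experiments.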
T1 sequence (P01375 whole entry): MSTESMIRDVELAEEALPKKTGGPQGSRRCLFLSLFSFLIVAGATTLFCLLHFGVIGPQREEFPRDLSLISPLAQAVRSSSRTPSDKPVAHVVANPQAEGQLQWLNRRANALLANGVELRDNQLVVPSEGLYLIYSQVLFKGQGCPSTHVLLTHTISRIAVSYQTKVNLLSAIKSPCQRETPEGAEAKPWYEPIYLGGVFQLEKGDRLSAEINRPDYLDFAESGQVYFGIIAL
A general note: In an ELISA, binding on a coated surface is turned into a signal by an enzyme label.
The term pIC50 denotes the negative decadic logarithm of the IC50, by convention in mol/L. Higher therefore signals a small IC50. The molecule `O=S(=O)(c1cnc2ccc(Cl)nn12)N1CCN(Cc2ccccc2)CC1` gave a pIC50 of 4.52.

The molecule `COc1ccc(-c2ccc3ncc(S(=O)(=O)N4CCC(C#N)(c5ccccc5)CC4)n3n2)cc1OC` gave a pIC50 of 6.30.

For `O=S(=O)(NCC1CCCO1)c1cnc2ccc(Cl)nn12` (configuration not stated), the pIC50 is 4.52.

Molecule `COc1cccc(CNS(=O)(=O)c2cnc3ccc(-c4ccc(S(C)(=O)=O)cc4)nn23)c1` showed a pIC50 of 4.55.

In turn, `O=S(=O)(c1cnc2ccc(-c3cccnc3)nn12)N1CCN(Cc2ccccc2)CC1` had a negative logarithm of the IC50 (pIC50) of 4.74.

For the molecule `N#CC1(c2ccccc2)CCN(S(=O)(=O)c2cnc3ccc(Cl)nn23)CC1`, the pIC50 is 4.60.

Take `CS(=O)(=O)c1ccc(-c2ccc3ncc(S(=O)(=O)N4CCC(C#N)(c5ccccc5)CC4)n3n2)cc1`: the negative-log IC50 (pIC50) is 5.10.

Molecule `O=S(=O)(c1cnc2ccc(-c3cncc(F)c3)nn12)N1CCN(c2ccccn2)CC1` gave a pIC50 of 4.55.

As for `O=S(=O)(c1cnc2ccc(-c3cncc(C(F)(F)F)c3)nn12)N1CCN(c2ccccn2)CC1`, the pIC50 is 4.96.

`Nc1ncc(-c2ccc3ncc(S(=O)(=O)N4CCN(c5ccccn5)CC4)n3n2)cc1C(F)(F)F` had a pIC50 of 4.96.

Turning to `CS(=O)(=O)c1ccc(-c2ccc3ncc(S(=O)(=O)N4CCN(c5ccccn5)CC4)n3n2)cc1`, the pIC50 is 4.92.

In turn, `N#CC1(c2ccccc2)CCN(S(=O)(=O)c2cnc3ccc(-c4cccnc4)nn23)CC1` had a pIC50 of 5.15.

Molecule `N#CC1(c2ccccc2)CCN(S(=O)(=O)c2cnc3ccc(-c4cncc(C(F)(F)F)c4)nn23)CC1` had a negative logarithm of the IC50 (pIC50) of 4.70.

Regarding `COc1cccc(CNS(=O)(=O)c2cnc3ccc(-c4cncc(F)c4)nn23)c1`, the pIC50 was 5.22.

With `COc1cccc(CNS(=O)(=O)c2cnc3ccc(-c4cncc(C(F)(F)F)c4)nn23)c1`, the pIC50 was less than 4.52.

The molecule `O=S(=O)(NCC1CCCO1)c1cnc2ccc(-c3cccnc3)nn12` (configuration not stated) gave a pIC50 of 5.40.

In turn, `O=S(=O)(NCC1CCCO1)c1cnc2ccc(-c3cncc(F)c3)nn12` (configuration not stated) had a pIC50 of 5.40.

On to `O=S(=O)(NCC1CCCO1)c1cnc2ccc(-c3cncc(C(F)(F)F)c3)nn12` (configuration not stated), for which the pIC50 was less than 4.52.

With `O=S(=O)(c1cnc2ccc(-c3cccnc3)nn12)N1CCN(c2ccccn2)CC1`, the pIC50 is 4.96.

For `N#CC1(c2ccccc2)CCN(S(=O)(=O)c2cnc3ccc(-c4cncc(F)c4)nn23)CC1`, the pIC50 is less than 4.52.

In turn, `COc1cccc(CNS(=O)(=O)c2cnc3ccc(-c4ccc(OC)nc4)nn23)c1` showed a pIC50 of less than 4.52.

Molecule `CS(=O)(=O)c1ccc(-c2ccc3ncc(S(=O)(=O)NCC4CCCO4)n3n2)cc1` (configuration not stated) showed a pIC50 of less than 4.52.

For the molecule `CCN1CCN(S(=O)(=O)c2cnc3ccc(-c4ccc(S(C)(=O)=O)cc4)nn23)CC1`, the pIC50 is 4.82.

The molecule `CCN1CCN(S(=O)(=O)c2cnc3ccc(-c4ccc(OC)cc4)nn23)CC1` showed a pIC50 of 4.70.

With `CCN1CCN(S(=O)(=O)c2cnc3ccc(-c4cncc(C(F)(F)F)c4)nn23)CC1`, the pIC50 is 5.05.

`CCN1CCN(S(=O)(=O)c2cnc3ccc(-c4cncc(F)c4)nn23)CC1`: the negative-log IC50 (pIC50) is less than 4.52.

In turn, `CCN1CCN(S(=O)(=O)c2cnc3ccc(-c4cccnc4)nn23)CC1` gave a pIC50 of 4.82.

Regarding `COc1cccc(CNS(=O)(=O)c2cnc3ccc(Cl)nn23)c1`, the pIC50 is less than 4.52.

For `O=S(=O)(c1cnc2ccc(Cl)nn12)N1CCN(c2ccccc2)CC1`, the negative-log IC50 (pIC50) is 4.52.

For the molecule `CCN1CCN(S(=O)(=O)c2cnc3ccc(Cl)nn23)CC1`, the pIC50 is less than 4.52.

For `NS(=O)(=O)c1cnc2ccc(Cl)nn12`, the pIC50 is 4.55.

In turn, `O=S(=O)(c1cnc2ccc(-c3cncc(F)c3)nn12)N1CCN(Cc2ccccc2)CC1` showed a pIC50 of less than 4.52.

For `CCN1CCN(S(=O)(=O)c2cnc3ccc(-c4ccc(OC)nc4)nn23)CC1`, the pIC50 is 4.70.

For `Nc1ncc(-c2ccc3ncc(S(N)(=O)=O)n3n2)cc1C(F)(F)F`, the pIC50 was 5.40.

For the molecule `O=S(=O)(c1cnc2ccc(Cl)nn12)N1CCN(c2ccccn2)CC1`, the pIC50 was less than 4.52.

Take `CS(=O)(=O)c1ccc(-c2ccc3ncc(S(=O)(=O)N4CCN(Cc5ccccc5)CC4)n3n2)cc1`: the pIC50 is 4.92.

The molecule `COc1ccc(-c2ccc3ncc(S(=O)(=O)N4CCN(c5ccccn5)CC4)n3n2)cn1` showed a pIC50 of less than 4.52.

As for `COc1cccc(CNS(=O)(=O)c2cnc3ccc(-c4cccnc4)nn23)c1`, the pIC50 is 6.52.

In turn, `COc1cccc(CNS(=O)(=O)c2cnc3ccc(-c4cnc(N)c(C(F)(F)F)c4)nn23)c1` had a negative-log IC50 (pIC50) of less than 4.52.

Molecule `COc1ccc(-c2ccc3ncc(S(=O)(=O)NCC4CCCO4)n3n2)cc1` (configuration not stated) gave a pIC50 of 5.40.

`COc1ccc(-c2ccc3ncc(S(=O)(=O)NCC4CCCO4)n3n2)cn1` (configuration not stated) showed a pIC50 of 5.22.

Another test has as its target T1, Tumor necrosis factor. Put plainly: Inhibition of LPS-induced TNF-alpha production in human MNC suspension after 20 hrs by radioimmunoassay.
Molecule `COc1ccc([C@@H]2CNC(=O)C2)cc1OC1CCCC1` (racemic) [Adeo] showed a pIC50 of 6.70.

Source of the values: BindingDB's records for doi:10.1016/j.bmcl.2017.11.026 (Padmashri Vikhe Patil College of Arts, 2018).
